Experimental data taken from ChEMBL document CHEMBL4828732, “Synthesis and biological evaluation of selective survivin inhibitors derived from the MX-106 hydroxyquinoline scaffold” (Eur J Med Chem, 2021).
Activity calls are given as the source filed them. The rule behind the calls is not given here.

Key:
MDA-MB-435/LCC6MDR1 = experiment: cells; details: Homo sapiens, MDA-MB-435, 72 h
MDA-MB-453 = experiment: cells; details: Homo sapiens, MDA-MB-453, 72 h
MDA-MB-435 = experiment: cells; details: Homo sapiens, MDA-MB-435, 72 h
SK-BR-3 = experiment: cells; details: Homo sapiens, SK-BR-3, 72 h
A-375 [1] = experiment: cells; details: Homo sapiens, A-375, 72 h
[2] = Resistance index, ratio of IC50 for antiproliferation activity against human MDA-MB-435/LCC6MDR cells to IC50 for antiproliferation activity against human MDA-MB-435 cells assessed as cell growth inhibition measured after 72 hrs by MTS assay; type: functional
RPMI-7951 = experiment: cells; details: Homo sapiens, RPMI-7951, 72 h
[3] = Metabolic stability of the compound in rat liver microsomes assessed as clearance at 10 uM incubated for 10 mins in presence of NADPH by UPLC-MS analysis; type: ADME, Microsome
[4] = Metabolic stability of the compound in human liver microsomes assessed as clearance at 10 uM incubated for 240 mins in presence of NADPH by UPLC-MS analysis; details: 4 h
A-375 [5] = experiment: Downregulation of survivin protein expression in human A-375 cells measured after 24 hrs by Westernblot analysis; type: functional, cell-based
Summary of the method: (§1)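 A375 cells (2 × 10⁶ per 10-cm dish) attached overnight, then treated 24 h in DMEM with 1, 5 or 10 μM. Lysed in RIPA with protease/phosphatase inhibitors; protein measured by Bradford. 50 μg run on SDS-PAGE, transferred to PVDF, blocked in 5% milk, probed overnight at 4°C for survivin, cleaved PARP, cIAP1, XIAP, Livin, with HRP-GAPDH as loading control; ECL detection.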

[6] = Metabolic stability of the compound in human liver microsomes assessed as half life at 10 uM incubated for 10 mins in presence of NADPH by UPLC-MS analysis; type: ADME, Microsome
A-375 [7] = experiment: Induction of apoptosis in human A-375 cells assessed as increase in cleaved PARP level after 24 hrs by Western blot analysis; type: functional, cell-based
Summary of the method: as §1

OVCAR-8 = experiment: cells; details: Homo sapiens, OVCAR-8, 72 h
[8] = Metabolic stability of the compound in rat liver microsomes assessed as half life at 10 uM incubated for 10 mins in presence of NADPH by UPLC-MS analysis; type: ADME, Microsome
[9] = Metabolic stability of the compound in mouse liver microsomes assessed as half life at 10 uM incubated for 10 mins in presence of NADPH by UPLC-MS analysis; type: ADME, Microsome
OVCAR-3 = experiment: cells; details: Homo sapiens, OVCAR-3, 72 h
[10] = Metabolic stability of the compound in mouse liver microsomes assessed as clearance at 10 uM incubated for 10 mins in presence of NADPH by UPLC-MS analysis; type: ADME, Microsome

| IC50 (MDA-MB-435/LCC6MDR1) | IC50 (MDA-MB-453) | IC50 (MDA-MB-435) | IC50 (SK-BR-3) | IC50 (A-375 [1]) | IC50 (RPMI-7951) | CLH [3] | CLH [4] | t1/2 [6] | IC50 (OVCAR-8) | t1/2 [8] | t1/2 [9] | IC50 (OVCAR-3) | CLH [10] | Structure (SMILES) | Ratio IC50 [2] | Activity (A-375 [5]) | Activity (A-375 [7]) |
| --- | --- | --- | --- | --- | --- | --- | --- | --- | --- | --- | --- | --- | --- | --- | --- | --- | --- |
| 200 nM | 1300 nM | 2100 nM | 5700 nM | 1000 nM | 800 nM | – | – | – | – | – | – | – | – | CC(C)c1ccc(COCc2cc(Br)c(O)c3ncccc23)cc1 | 0.1 | – | – |
| 1000 nM | 1700 nM | 1200 nM | 3100 nM | 800 nM | 700 nM | – | – | – | – | – | – | – | – | CC(C)c1ccc(COCc2cc(-c3ccnc4ccccc34)c(O)c3ncccc23)cc1 | 0.8 | – | – |
| 600 nM | 3100 nM | 3100 nM | 2700 nM | 700 nM | 1700 nM | 22.6 µL/min/mg | 12 µL/min/mg | 1.9 h | 1700 nM | 1 h | 0.8 h | 1000 nM | 27.8 µL/min/mg | Oc1c(CN2CCCC2)cc(Cn2ncc(-c3ccc(Br)cc3)n2)c2cccnc12 | 0.2 | Dose-Dependent Effect | Active |
| 3000 nM | 800 nM | 1900 nM | 1300 nM | 800 nM | 600 nM | – | – | – | – | – | – | – | – | COc1ccc(-c2cc(COCc3ccc(C(C)C)cc3)c3cccnc3c2O)cc1 | 1.6 | – | – |
| 1600 nM | 6300 nM | 3100 nM | 4200 nM | 900 nM | 2100 nM | – | – | – | – | – | – | – | – | Oc1c(CN2CCCCCC2)cc(Cn2ncc(-c3ccc(C(F)(F)F)cc3)n2)c2cccnc12 | 0.5 | – | – |
| 1300 nM | – | 3300 nM | 3900 nM | 1000 nM | 800 nM | – | – | – | – | – | – | – | – | Oc1c(CN2CCCC2)cc(COC2CCc3ccccc3C2)c2cccnc12 (configuration not stated) | 0.4 | – | – |
| 1000 nM | 3300 nM | 3200 nM | 3300 nM | 700 nM | 700 nM | – | – | – | – | – | – | – | – | CCc1ccc(-c2cnn(Cc3cc(CN4CCCC4)c(O)c4ncccc34)n2)cc1 | 0.3 | – | – |
| 2100 nM | 1600 nM | 3500 nM | 2300 nM | 1000 nM | 1100 nM | – | – | – | – | – | – | – | – | CC(C)c1ccc(COCc2cc(CN3CCCC3)c(O)c3ncccc23)cc1 | 0.6 | – | – |
| 1000 nM | 1300 nM | 600 nM | 1500 nM | 600 nM | 500 nM | 36.7 µL/min/mg | 16.3 µL/min/mg | 1.4 h | – | 0.6 h | 1.2 h | – | 19.9 µL/min/mg | CC(C)c1ccc(COCc2cc(-c3cncc4ccccc34)c(O)c3ncccc23)cc1 | 1.6 | – | – |
| 600 nM | 2900 nM | 5000 nM | 4000 nM | 2000 nM | 3100 nM | – | – | – | – | – | – | – | – | Oc1c(CN2CCCC2)cc(Cn2ncc(-c3ccccc3)n2)c2cccnc12 | 0.1 | – | – |
| 1700 nM | 5900 nM | 4600 nM | 4900 nM | 1100 nM | 2300 nM | – | – | – | – | – | – | – | – | CC(C)c1ccc(-c2cnn(Cc3cc(CN4CCCC4)c(O)c4ncccc34)n2)cc1 | 0.4 | – | – |
| 500 nM | 3100 nM | 2400 nM | 3000 nM | 700 nM | 700 nM | – | – | – | – | – | – | – | – | Oc1c(CN2CCCC2)cc(Cn2ncc(-c3ccccc3Br)n2)c2cccnc12 | 0.2 | – | – |
| 1200 nM | 4400 nM | 1900 nM | 5700 nM | 900 nM | 1300 nM | – | – | – | – | – | – | – | – | CC(C)c1ccc(COCc2cc(-c3ccc(C(F)(F)F)cc3)c(O)c3ncccc23)cc1 | 0.6 | – | – |
| 1400 nM | 2200 nM | 3900 nM | 2800 nM | 900 nM | 900 nM | – | – | – | – | – | – | – | – | COc1ccc(-c2cnn(Cc3cc(CN4CCCC4)c(O)c4ncccc34)n2)cc1 | 0.3 | – | – |
| 1600 nM | 2200 nM | 4800 nM | 2700 nM | 1100 nM | 1300 nM | – | – | – | – | – | – | – | – | Oc1c(CN2CCCC2)cc(Cn2ncc(-c3ccsc3)n2)c2cccnc12 | 0.3 | – | – |
| 1800 nM | 4100 nM | 5900 nM | 6000 nM | 1000 nM | 800 nM | – | – | – | – | – | – | – | – | N#Cc1ccc(-c2cnn(Cc3cc(CN4CCCC4)c(O)c4ncccc34)n2)cc1 | 0.3 | – | – |
| 2200 nM | 2400 nM | 2200 nM | 5900 nM | 1900 nM | 1300 nM | – | – | – | – | – | – | – | – | Oc1c(CN2CCCC2)cc(COC2Cc3ccccc3C2)c2cccnc12 | 1 | – | – |
| 1100 nM | 4100 nM | 4100 nM | 3600 nM | 700 nM | 700 nM | – | – | – | – | – | – | – | – | O=[N+]([O-])c1ccc(-c2cnn(Cc3cc(CN4CCCC4)c(O)c4ncccc34)n2)cc1 | 0.3 | – | – |
| 2200 nM | 1800 nM | 3200 nM | 2700 nM | 900 nM | 600 nM | – | – | – | – | – | – | – | – | Oc1c(CN2CCCC2)cc(Cn2ncc(-c3ccc(OCc4ccccc4)cc3)n2)c2cccnc12 | 0.7 | – | – |
| > 1000 nM | – | – | – | – | – | – | – | – | – | – | – | – | – | COCC[n+]1c2c(n(Cc3cnccn3)c1C)C(=O)c1ccccc1C2=O.[Br-] [SEPANTRONIUM BROMIDE] | >425 | – | – |
| 900 nM | 2400 nM | 2400 nM | 3000 nM | 1000 nM | 700 nM | – | – | – | – | – | – | – | – | Oc1c(CN2CCOCC2)cc(Cn2ncc(-c3ccc(Br)cc3)n2)c2cccnc12 | 0.4 | – | – |
| 1100 nM | 3500 nM | 4100 nM | 3200 nM | 800 nM | 1600 nM | – | – | – | – | – | – | – | – | Oc1c(CN2CCCC2)cc(Cn2ncc(-c3ccc(C(F)(F)F)cc3)n2)c2cccnc12 | 0.3 | – | – |
| 1300 nM | 3100 nM | 8900 nM | 6900 nM | 2200 nM | 2800 nM | – | – | – | – | – | – | – | – | Oc1c(CN2CCCC2)cc(Cn2cnc(-c3ccccc3)c2)c2cccnc12 | 0.1 | – | – |
| 2300 nM | 900 nM | 1800 nM | 1600 nM | 800 nM | 700 nM | – | – | – | – | – | – | – | – | Cc1ccc(-c2cc(COCc3ccc(C(C)C)cc3)c3cccnc3c2O)cc1 | 1.3 | – | – |
| 1700 nM | 6200 nM | 3800 nM | 4000 nM | 1000 nM | 1900 nM | – | – | – | – | – | – | – | – | CCN(CC)Cc1cc(Cn2ncc(-c3ccc(C(F)(F)F)cc3)n2)c2cccnc2c1O | 0.5 | – | – |
| 1200 nM | 1500 nM | 2200 nM | 1900 nM | 1000 nM | 900 nM | 18 µL/min/mg | 17.5 µL/min/mg | 1.3 h | 1700 nM | 1.3 h | 0.7 h | 500 nM | 35 µL/min/mg | Oc1c(CN2CCCCC2)cc(Cn2ncc(-c3ccc(Br)cc3)n2)c2cccnc12 | 0.5 | – | – |
| 5100 nM | 2000 nM | 4700 nM | 2400 nM | 800 nM | 600 nM | – | – | – | – | – | – | – | – | Oc1c(CN2CCNCC2)cc(Cn2ncc(-c3ccc(Br)cc3)n2)c2cccnc12 | 1.1 | – | – |
| 900 nM | 600 nM | 1100 nM | 800 nM | 600 nM | 500 nM | – | – | – | – | – | – | – | – | CC(C)c1ccc(COCc2cc(-c3ccsc3)c(O)c3ncccc23)cc1 | 0.9 | – | – |
| 1000 nM | 1700 nM | 1800 nM | 3300 nM | 700 nM | 1100 nM | – | – | – | – | – | – | – | – | Cc1cccc(-c2cc(COCc3ccc(C(C)C)cc3)c3cccnc3c2O)c1 | 0.6 | – | – |
| 700 nM | 2900 nM | 2000 nM | 2900 nM | – | 600 nM | – | – | – | – | – | – | – | – | Cc1ccc(-c2cnn(Cc3cc(CN4CCCC4)c(O)c4ncccc34)n2)cc1 | 0.4 | – | – |
